Measurements reported in ChEMBL document CHEMBL1149207, “Non-nucleoside inhibitors of the hepatitis C virus NS5B polymerase: discovery of benzimidazole 5-carboxylic amide derivatives with low-nanomolar potency” (Bioorg Med Chem Lett, 2004).

These compounds were tested against RNA-directed RNA polymerase (Hepacivirus hominis, UniProt O39930) (assay: Concentration required for inhibiting hepatitis C virus NS5B RNA polymerase activity.).
Procedure, shortened: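 HCV NS5B polymerase IC50; each value is the mean of at least duplicate experiments, run on two separate weighings of compound.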

RNA-directed RNA polymerase, sequence (O39930 whole entry): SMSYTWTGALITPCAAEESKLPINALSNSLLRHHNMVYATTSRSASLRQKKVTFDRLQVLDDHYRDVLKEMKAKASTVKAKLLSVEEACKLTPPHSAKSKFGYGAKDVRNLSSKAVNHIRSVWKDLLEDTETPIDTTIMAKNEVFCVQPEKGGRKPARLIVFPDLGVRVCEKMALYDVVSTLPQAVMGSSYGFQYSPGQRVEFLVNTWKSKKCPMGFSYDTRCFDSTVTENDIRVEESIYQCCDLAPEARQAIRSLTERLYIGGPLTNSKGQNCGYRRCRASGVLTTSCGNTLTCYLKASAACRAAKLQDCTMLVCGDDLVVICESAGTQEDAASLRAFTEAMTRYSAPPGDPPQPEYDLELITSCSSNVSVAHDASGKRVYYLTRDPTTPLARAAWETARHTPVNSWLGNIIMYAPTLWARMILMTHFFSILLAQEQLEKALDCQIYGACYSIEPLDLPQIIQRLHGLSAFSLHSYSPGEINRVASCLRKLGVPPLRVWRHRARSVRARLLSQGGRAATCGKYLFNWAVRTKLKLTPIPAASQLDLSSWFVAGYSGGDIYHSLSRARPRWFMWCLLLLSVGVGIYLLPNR

IC50 [nM] | SMILES
12000 | COc1ccc([C@H](C)NC(=O)c2ccc3c(c2)nc(-c2ccccn2)n3C2CCCCC2)cc1OC
60 | CC(=O)Nc1ccc2[nH]cc(C[C@H](NC(=O)c3ccc4c(c3)nc(-c3ccoc3)n4C3CCCCC3)C(=O)O)c2c1
90 | Nc1ccc2[nH]cc(C[C@H](NC(=O)c3ccc4c(c3)nc(-c3ccoc3)n4C3CCCCC3)C(=O)O)c2c1
2000 | COc1ccc([C@H](NC(=O)c2ccc3c(c2)nc(-c2ccccn2)n3C2CCCCC2)C(=O)O)cc1OC
160 | Cn1cc(C[C@@H](NC(=O)c2ccc3c(c2)nc(-c2ccoc2)n3C2CCCCC2)C(=O)O)c2cc(O)ccc21
120 | CS(=O)(=O)Nc1ccc2[nH]cc(C[C@H](NC(=O)c3ccc4c(c3)nc(-c3ccoc3)n4C3CCCCC3)C(=O)O)c2c1
7000 | O=C(N[C@@H](Cc1ccccc1)C(=O)O)c1ccc2c(c1)nc(-c1ccccn1)n2C1CCCCC1
50 | O=C(N[C@@H](Cc1c[nH]c2ccc(O)cc12)C(=O)O)c1ccc2c(c1)nc(-c1ccoc1)n2C1CCCCC1
700 | O=C(N[C@H](Cc1c[nH]c2ccc(O)cc12)C(=O)O)c1ccc2c(c1)nc(-c1ccoc1)n2C1CCCCC1
37 | NC(=O)c1ccc2[nH]cc(C[C@H](NC(=O)c3ccc4c(c3)nc(-c3ccoc3)n4C3CCCCC3)C(=O)O)c2c1
1500 | O=C(NCCc1c[nH]c2ccc(O)cc12)c1ccc2c(c1)nc(-c1ccoc1)n2C1CCCCC1

Second part, the compound before the results:

SMILES | IC50 [nM]
O=C(N[C@@H](Cc1c[nH]c2ccccc12)C(=O)O)c1ccc2c(c1)nc(-c1ccccn1)n2C1CCCCC1 | 1900
O=C(O)C(=O)Nc1ccc2[nH]cc(C[C@H](NC(=O)c3ccc4c(c3)nc(-c3ccoc3)n4C3CCCCC3)C(=O)O)c2c1 | 8
Cc1ccc2[nH]cc(C[C@H](NC(=O)c3ccc4c(c3)nc(-c3ccoc3)n4C3CCCCC3)C(=O)O)c2c1 | 2200
O=C(N[C@@H](Cc1ccc(O)cc1)C(=O)O)c1ccc2c(c1)nc(-c1ccoc1)n2C1CCCCC1 | 400
O=C(N[C@@H](Cc1c[nH]c2ccc(F)cc12)C(=O)O)c1ccc2c(c1)nc(-c1ccoc1)n2C1CCCCC1 | 2900
O=C(O)c1ccc2[nH]cc(C[C@H](NC(=O)c3ccc4c(c3)nc(-c3ccoc3)n4C3CCCCC3)C(=O)O)c2c1 | 20
COc1ccc([C@H](NC(=O)c2ccc3c(c2)nc(-c2ccoc2)n3C2CCCCC2)C(=O)O)cc1OC | 400
O=C(N[C@@H](Cc1c[nH]c2ccccc12)C(=O)O)c1ccc2c(c1)nc(-c1ccoc1)n2C1CCCCC1 | 400
O=C(N[C@@H](Cc1ccccc1)C(=O)O)c1ccc2c(c1)nc(-c1ccoc1)n2C1CCCCC1 | 4000
O=C(O)COc1ccc2[nH]cc(C[C@H](NC(=O)c3ccc4c(c3)nc(-c3ccoc3)n4C3CCCCC3)C(=O)O)c2c1 | 19
O=C(N[C@@H](Cc1c[nH]c2ccc(C3N=NN=N3)cc12)C(=O)O)c1ccc2c(c1)nc(-c1ccoc1)n2C1CCCCC1 | 15
O=C(N[C@@H](Cc1c[nH]c2ccc([N+](=O)[O-])cc12)C(=O)O)c1ccc2c(c1)nc(-c1ccoc1)n2C1CCCCC1 | 2000
COc1ccc(CNC(=O)c2ccc3c(c2)nc(-c2ccccn2)n3C2CCCCC2)cc1OC | 7000
O=C(N[C@@H](Cc1c[nH]c2ccc(O)cc12)C(=O)O)c1ccc2c(c1)nc(-c1ccccn1)n2C1CCCCC1 | 140
Cc1[nH]c2ccc(O)cc2c1C[C@H](NC(=O)c1ccc2c(c1)nc(-c1ccoc1)n2C1CCCCC1)C(=O)O | 460
O=C(N[C@@H](Cc1ccc(O)cc1)C(=O)O)c1ccc2c(c1)nc(-c1ccccn1)n2C1CCCCC1 | 1500
O=C(N[C@@H](Cc1c[nH]c2ccc(NS(=O)(=O)C(F)(F)F)cc12)C(=O)O)c1ccc2c(c1)nc(-c1ccoc1)n2C1CCCCC1 | 150
CC(C)(Oc1ccc2[nH]cc(C[C@H](NC(=O)c3ccc4c(c3)nc(-c3ccoc3)n4C3CCCCC3)C(=O)O)c2c1)C(=O)O | 100
COc1ccc2[nH]cc(C[C@H](NC(=O)c3ccc4c(c3)nc(-c3ccoc3)n4C3CCCCC3)C(=O)O)c2c1 | 400
COc1ccc([C@@H](C)NC(=O)c2ccc3c(c2)nc(-c2ccccn2)n3C2CCCCC2)cc1OC | 3000
